pIC50: −log10 of the molar value. The source made the active and inactive calls. No cut-off for these calls is given here.
Experiments:
MCF7 = assay: Cytotoxicity against human MCF7 cells after 72 hrs by MTT assay; format: functional, cell-based; conditions: MCF7, 72 h
Outline: (§1)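 Cells grown in RPMI with 10% heat-inactivated fetal calf serum and exposed to compound for 72 h. Overall growth read by MTT colorimetric assay; IC50 derived from it. Six replicates per condition.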

PC-3 = assay: Cytotoxicity against human PC3 cells after 72 hrs by MTT assay; format: functional, cell-based; conditions: PC-3, 72 h; outline: as §1
SK-MEL-28 = assay: Cytotoxicity against human SK-MEL-28 cells after 72 hrs by MTT assay; format: functional, cell-based; conditions: SK-MEL-28, 72 h; outline: as §1
[1] = Cytotoxicity against human Hs683 cells after 72 hrs by MTT assay; format: functional, cell-based; conditions: Hs 683, 72 h; outline: as §1
[2] = Cytotoxicity against human U373 cells after 72 hrs by MTT assay; format: functional, cell-based, U-373MG ATCC; conditions: U373 MG; outline: as §1
A549 = assay: Cytotoxicity against human A549 cells after 72 hrs by MTT assay; format: functional, cell-based; conditions: A549, 72 h; outline: as §1
Hs 683 = assay: Inhibition of RAS oncogene activity in human Hs683 cells at 2 mM after 5 to 29 mins by ELISA; format: cell-based; conditions: in the assay text read “5 to 20 mins” for “5 to 29 mins”
Outline: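 Hs683 glioma cells treated with 2 mM for 5 and 20 min, lysed, 100 µg protein used. GTP-Ras captured by GST-Raf-RBD and detected with H-Ras antibody, HRP secondary and chemiluminescence.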

SMILES | pIC50 (MCF7) | pIC50 (PC-3) | pIC50 (SK-MEL-28) | pIC50 [1] | pIC50 [2] | pIC50 (A549) | inhibition (Hs 683)
C=C(C)[C@@H]1CC=C(CO)CC1 [PERILLYL ALCOHOL] | < 3.00 | < 3.00 | < 3.00 | < 3.00 | < 3.00 | < 3.00 | Active
COC(=O)c1sc2nc(N3CCCCC3)sc2c1C | 4.05 | 4.03 | < 4.00 | < 4.00 | < 4.00 | < 4.00 | 
O=C(c1ccccc1)c1sc(N2CCCC2)nc1Cl | 4.20 | < 4.00 | 4.01 | 4.36 | 4.09 | 4.30 | 
CC(=O)c1sc(N2CCOCC2)nc1Cl | 4.06 | < 4.00 | < 4.00 | < 4.00 | 4.08 | < 4.00 | 
CCOC(=O)c1sc(N2CCCC2)nc1Cl | 4.10 | 4.11 | 4.09 | 4.27 | < 4.00 | 4.21 | 
CSc1nc(Br)c(C(=O)c2ccccc2)s1 | 4.17 | < 4.00 | < 4.00 | < 4.00 | 4.05 | 4.01 | 
COC(=O)c1sc2nc(N3CCCC3)sc2c1C | 4.25 | < 4.00 | < 4.00 | 4.04 | 4.05 | 4.07 | 
O=C(c1ccccc1)c1sc(N2CCOCC2)nc1Br | 4.29 | < 4.00 | < 4.00 | 4.03 | < 4.00 | 4.08 | 
O=C(c1ccccc1)c1sc(N2CCCC2)nc1Br | 4.16 | < 4.00 | < 4.00 | < 4.00 | < 4.00 | 4.01 | 
